Assay [1] has as its target T1, Progesterone receptor (Oryctolagus cuniculus) (UniProt P06186).
T1 sequence (whole entry): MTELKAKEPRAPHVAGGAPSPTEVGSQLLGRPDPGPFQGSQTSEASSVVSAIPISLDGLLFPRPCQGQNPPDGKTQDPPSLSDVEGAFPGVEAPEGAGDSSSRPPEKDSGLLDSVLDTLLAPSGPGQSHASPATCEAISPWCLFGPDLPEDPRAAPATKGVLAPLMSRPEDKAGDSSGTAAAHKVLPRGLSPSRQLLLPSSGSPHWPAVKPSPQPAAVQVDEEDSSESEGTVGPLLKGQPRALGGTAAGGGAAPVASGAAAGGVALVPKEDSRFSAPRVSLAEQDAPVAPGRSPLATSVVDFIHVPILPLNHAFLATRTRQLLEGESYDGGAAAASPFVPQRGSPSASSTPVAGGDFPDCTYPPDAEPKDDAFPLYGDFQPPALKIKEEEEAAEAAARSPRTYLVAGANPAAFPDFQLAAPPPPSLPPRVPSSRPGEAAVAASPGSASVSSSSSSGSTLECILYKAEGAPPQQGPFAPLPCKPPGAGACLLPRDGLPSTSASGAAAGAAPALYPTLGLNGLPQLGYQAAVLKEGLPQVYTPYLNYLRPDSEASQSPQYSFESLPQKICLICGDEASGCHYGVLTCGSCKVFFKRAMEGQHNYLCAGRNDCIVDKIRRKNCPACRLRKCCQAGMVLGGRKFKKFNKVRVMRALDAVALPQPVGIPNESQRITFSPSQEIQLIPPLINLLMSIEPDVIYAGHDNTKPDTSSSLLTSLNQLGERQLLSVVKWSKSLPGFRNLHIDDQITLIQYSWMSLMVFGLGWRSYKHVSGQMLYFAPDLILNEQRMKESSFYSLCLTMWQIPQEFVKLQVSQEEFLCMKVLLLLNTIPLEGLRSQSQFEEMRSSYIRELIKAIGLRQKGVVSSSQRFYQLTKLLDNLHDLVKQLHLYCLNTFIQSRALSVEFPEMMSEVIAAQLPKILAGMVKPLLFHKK
The experiment in a line: Displacement of [3H]progesterone from rabbit progesterone receptor after 24 hrs at 0.1 nM to 10 mM. In a few lines: (§1)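 Uterine cytosol from TE buffer (Tris-HCl, 1 mM EDTA, pH 7.4) homogenate by ultracentrifugation. Competitor 0.1 nM–10 mM with constant label ([3H]estradiol 6000 cpm or [3H]progesterone 20000 cpm), 24 h at 4 °C, started by cytosol addition. Bound label isolated; RBA derived against unlabeled estradiol or progesterone standard curves.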

The species named for assay [2] is Oryctolagus cuniculus. The experiment in a line: Displacement of [3H]estradiol from rabbit estrogen receptor after 24 hrs at 0.1 nM to 10 mM. The method in brief: as §1
In assay [3] the test system is Rattus norvegicus. In words: Uterotropic activity in po dosed rat administered for 3 days relative to ethynylestradiol. Type of assay: functional, Uterus. The method in brief:
(§2)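 Immature female rats, 45–55 g, dosed daily for 3 days with sesame oil suspension (0.1 mL); vehicle controls. Uteri removed, cleaned, weighed (nearest 0.2 mg) next day. Expressed as percent activity relative to estradiol (sc) or ethynylestradiol (oral).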

Assay [4] concerns Rattus norvegicus. In words: Antifertility activity in Sprague-Dawley rat assessed as no implantation at 6.8 mg/kg/day, po administered for 5 days measured on day 10. Type of assay: functional, organism-based. The method in brief:
(§3)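 Mated females dosed in sesame oil (0.1 mL) over 5 days from day 0 of pregnancy (sperm-positive day). Autopsy on day 10 of presumptive pregnancy; normal and resorbing fetuses counted. ED100 = dose (mg/kg/day) giving no implantation sites.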

Assay [5] has as its system Rattus norvegicus. The experiment in a line: Antiuterotropic activity in rat assessed as D-estradiol-induced increase in uterine weight inhibition of at 10 ug/kg/day, po administered for 3 days. Type of assay: functional, organism-based. In a few lines:
(§4)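 Immature female rats, 45–55 g, given estradiol together with test compound daily for three consecutive days as sesame oil suspension (0.1 mL); vehicle-only controls. Uteri excised, cleaned and weighed to nearest 0.2 mg the day after last treatment.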

In assay [6] the test system is Oryctolagus cuniculus. The experiment in a line: Progestational activity in Clauberg rabbit at 20 mg/kg/day, sc. Type of assay: functional, organism-based. The method in brief: (§5)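 Immature rabbit (Clauberg); uterine stimulation measured for progestational activity, and its antagonism for antiprogestational activity.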
Assay [7] concerns Oryctolagus cuniculus. The experiment in a line: Antiprogestational activity in Clauberg rabbit at 20 mg/kg/day, sc. Type of assay: functional, organism-based. The method in brief:
as §5

Assay [8] deals with Rattus norvegicus. In words: Uterotropic activity in sc dosed rat administered for 3 days relative to estradiol. Type of assay: functional, Uterus. The method in brief: as §2
For assay [9], the system named is Rattus norvegicus. The experiment in a line: Antifertility activity in sc dosed Sprague-Dawley rat assessed as no implantation administered for 5 days measured on day 10. Type of assay: functional. The method in brief:
as §3

Assay [10] concerns Oryctolagus cuniculus. In words: Antiprogestational activity in Clauberg rabbit at 10 mg/kg/day, po. Type of assay: functional, organism-based. The method in brief: as §5
In assay [11] the test system is Oryctolagus cuniculus. In words: Progestational activity in Clauberg rabbit at 10 mg/kg/day, po. Type of assay: functional, organism-based. The method in brief: as §5
In assay [12] the test system is Rattus norvegicus. In words: Antiandrogenic activity in rat assessed as inhibition of androgen stimulation of ventral prostate at 30 mg/kg/day, sc. To be noted: Prostate gland. Type of assay: functional, organism-based. In a few lines: (§6)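 Immature, castrated male rats; test compound assessed for ability to inhibit androgen stimulation of seminal vesicle, ventral prostate and levator ani weight.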

The subject of assay [13] is Rattus norvegicus. In words: Antifertility activity in Sprague-Dawley rat assessed as no implantation at 4 mg/kg/day, sc administered for 5 days measured on day 10. Type of assay: functional, organism-based. The method in brief: as §3
For assay [14], the system named is Rattus norvegicus. In words: Uterotropic activity in rat at 1 mg/kg/day, sc administered for 3 days relative to ethynylestradiol. To be noted: Uterus.
Assay [15] concerns Rattus norvegicus. In words: Antiandrogenic activity in rat assessed as inhibition of androgen stimulation of levator ani weight at 30 mg/kg/day, sc. Type of assay: functional, organism-based. The method in brief:
as §6

Assay [16] has as its system Rattus norvegicus. The experiment in a line: Antiuterotropic activity in rat assessed as D-estradiol-induced increase in uterine weight inhibition of at 5 mg/kg/day, sc administered for 3 days. Type of assay: functional, organism-based. In a few lines: as §4
Assay [17] relates to Rattus norvegicus. In words: Antiandrogenic activity in rat assessed as inhibition of androgen stimulation of seminal vesicle at 30 mg/kg/day, sc. Type of assay: functional, organism-based. The method in brief: as §6
For assay [18], the system named is Rattus norvegicus. The experiment in a line: Antifertility activity in Sprague-Dawley rat assessed as no implantation at 10 mg/kg/day, sc administered for 5 days measured on day 10. Type of assay: functional, organism-based. In a few lines: as §3
Assay [19] relates to Oryctolagus cuniculus. The experiment in a line: Antiprogestational activity in Clauberg rabbit at 10 mg/kg/day, sc. Type of assay: functional, organism-based. The method in brief: as §5
Assay [20] relates to Oryctolagus cuniculus. In words: Progestational activity in Clauberg rabbit at 10 mg/kg/day, sc. Type of assay: functional, organism-based. The method in brief: as §5

Calls of active or inactive are those of the source. The calls are words filed in the database; no cut-off is given here.

In the case of `C#C[C@]1(O)CC[C@H]2C[C@H]3c4ccc(O)cc4CC[C@H]3C[C@@]21C`, the values for the RBA (in [1]; in the assay filed under Oryctolagus cuniculus [2]) were less than 0.4 and 4.4, respectively. Further, the “relative binding affinity (RBA)” value with Rattus norvegicus [3] came to 0.18. The result with Rattus norvegicus [4] and with Rattus norvegicus [5] was inactive.

`CC(=O)[C@H]1CC[C@H]2C[C@@H]3[C@@H](CCC4=CC(=O)CC[C@H]43)C[C@@]21C` had an RBA in assay [1] of 1.2. The outcome in the assay on Oryctolagus cuniculus [6] and in the assay with Oryctolagus cuniculus [7] was inactive.

`C[C@]12C[C@@H]3CCc4cc(O)ccc4[C@@H]3C[C@@H]1CC[C@@H]2O`: the RBA in the assay listed under Oryctolagus cuniculus [2] stood at 2.9. The “relative binding affinity (RBA)” value in the assay with Rattus norvegicus [8] is recorded as 0.02. Moreover, the ED100 in the assay with Rattus norvegicus [9] is listed as 1 mg/kg/day.

On to `C#C[C@]1(O)CC[C@H]2C[C@@H]3[C@@H](CCC4=CC(=O)CC[C@H]43)C[C@@]21C`, for which, in assay [1], the RBA came out at 2. Besides, the outcome with Oryctolagus cuniculus [10] and in the assay on Oryctolagus cuniculus [11] was inactive.

On to `C[C@]12C[C@@H]3CCC4=CC(=O)CC[C@H]4[C@@H]3C[C@@H]1CC[C@@H]2O`, for which the RBA in assay [1] is less than 0.4; in the assay listed under Oryctolagus cuniculus [2], 0.06. The outcome in the assay with Rattus norvegicus [12], with Rattus norvegicus [13], with Rattus norvegicus [14], in the assay on Rattus norvegicus [15], in the assay on Rattus norvegicus [16] and in the assay on Rattus norvegicus [17] was inactive.

Turning to `COc1ccc2c(c1)CC[C@H]1C[C@@]3(C)C(=CC[C@@H]3OC(C)=O)C=C21`, the RBA in [1] is less than 0.4; in the assay filed under Oryctolagus cuniculus [2], less than 0.025. For the same molecule, the outcome in the assay on Rattus norvegicus [18] was inactive.

As to `C[C@]12C[C@@H]3CCC4=C(CCC(=O)C4)[C@@H]3C[C@@H]1CC[C@@H]2O`, the RBA in assay [1] is less than 0.4; in the assay filed under Oryctolagus cuniculus [2] it was less than 0.085. The outcome in the assay with Rattus norvegicus [12], in the assay with Rattus norvegicus [13], in the assay on Rattus norvegicus [14], in the assay with Rattus norvegicus [15], with Rattus norvegicus [16] and in the assay with Rattus norvegicus [17] was inactive.

For `CC(=O)[C@H]1CC[C@H]2C[C@@H]3[C@@H](CCC4CC(=O)C=C[C@H]43)C[C@@]21C` (stereo partly specified), the RBA in [1] amounted to 1.9. Moreover, the result in the assay on Oryctolagus cuniculus [19] and in the assay on Oryctolagus cuniculus [20] was inactive.
